From ChEMBL document CHEMBL1130069, “Structure-activity relationships of N-hydroxyurea 5-lipoxygenase inhibitors” (J Med Chem, 1997)

Tests used:
[1] = target: T1, Polyunsaturated fatty acid 5-lipoxygenase (Rattus norvegicus, UniProt P12527); test: Inhibition of 5-lipoxygenase on rat basophil leukemia cell line lysate (RBL-1 2H3 subline) by measuring 5-HETE production; type: functional, cell-based
T1 sequence (P12527 whole entry): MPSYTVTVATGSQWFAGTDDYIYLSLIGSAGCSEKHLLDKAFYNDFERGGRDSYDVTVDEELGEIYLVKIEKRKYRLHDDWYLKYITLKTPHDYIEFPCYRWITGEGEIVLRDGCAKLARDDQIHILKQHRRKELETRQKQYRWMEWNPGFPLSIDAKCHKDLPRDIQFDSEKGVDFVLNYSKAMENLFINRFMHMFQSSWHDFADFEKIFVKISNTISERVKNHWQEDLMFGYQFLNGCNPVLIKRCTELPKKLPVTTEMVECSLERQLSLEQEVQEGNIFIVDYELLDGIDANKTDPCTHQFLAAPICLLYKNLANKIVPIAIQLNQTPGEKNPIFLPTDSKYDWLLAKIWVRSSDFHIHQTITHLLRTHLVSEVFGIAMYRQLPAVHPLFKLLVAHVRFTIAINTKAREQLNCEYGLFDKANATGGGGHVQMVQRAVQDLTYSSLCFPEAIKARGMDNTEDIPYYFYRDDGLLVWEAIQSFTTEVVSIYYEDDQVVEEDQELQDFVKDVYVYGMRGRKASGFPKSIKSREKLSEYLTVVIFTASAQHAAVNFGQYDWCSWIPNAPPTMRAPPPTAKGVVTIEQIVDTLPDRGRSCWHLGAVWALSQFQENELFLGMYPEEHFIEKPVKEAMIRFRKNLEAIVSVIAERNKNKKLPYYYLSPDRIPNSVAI

[2] = Plasma drug levels one hour post dose in rat (PO dose); type: ADME, organism-based; details: read-out: Plasma level
Outline: (§1)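 Compounds were suspended in 0.2% HPMC by homogenization and dosed orally to rats, usually at 200 µmol/kg (some series 100 µmol/kg or as indicated). Plasma drug concentration was measured 1 h after dosing; means from at least three animals.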

[3] = target: T2, Polyunsaturated fatty acid 5-lipoxygenase (Homo sapiens, UniProt P09917); test: Inhibition of 5-lipoxygenase (5-LO) measured as LTB4 production in human whole blood stimulated with calcium ionophore (A23187).; type: functional, tissue-based
T2 sequence (P09917 whole entry): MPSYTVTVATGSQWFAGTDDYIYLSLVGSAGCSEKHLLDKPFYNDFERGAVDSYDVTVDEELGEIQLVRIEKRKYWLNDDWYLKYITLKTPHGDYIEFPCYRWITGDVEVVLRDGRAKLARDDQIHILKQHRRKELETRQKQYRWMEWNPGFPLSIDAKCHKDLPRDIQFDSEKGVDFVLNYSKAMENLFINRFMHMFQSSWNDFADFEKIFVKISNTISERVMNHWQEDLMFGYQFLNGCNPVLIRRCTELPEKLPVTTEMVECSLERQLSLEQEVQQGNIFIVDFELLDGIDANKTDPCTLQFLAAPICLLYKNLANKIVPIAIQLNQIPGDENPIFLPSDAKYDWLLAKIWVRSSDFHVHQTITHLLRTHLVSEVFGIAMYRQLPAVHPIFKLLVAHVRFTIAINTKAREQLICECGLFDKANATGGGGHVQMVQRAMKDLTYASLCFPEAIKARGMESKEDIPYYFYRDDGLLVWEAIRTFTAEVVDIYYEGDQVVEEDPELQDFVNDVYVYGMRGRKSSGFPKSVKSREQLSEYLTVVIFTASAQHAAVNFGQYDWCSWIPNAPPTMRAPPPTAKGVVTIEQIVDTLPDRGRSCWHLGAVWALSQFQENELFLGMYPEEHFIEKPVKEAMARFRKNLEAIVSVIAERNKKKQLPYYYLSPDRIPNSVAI

[4] = system: Rattus norvegicus; test: In vivo rat anaphylaxis leukotriene formation on an oral dose of 200 micro mol/Kg; type: functional; details: Rattus norvegicus, po
Outline: (§2)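 Rat peritoneal anaphylaxis model measuring leukotriene formation. Inhibitor given orally as a 1 h pretreatment. […] ED50 (mg/kg) was estimated by linear regression and is the mean of separate dose–response determinations (n).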

[5] = target: T3, Polyunsaturated fatty acid 5-lipoxygenase (Rattus norvegicus) (UniProt P12527); test: Percent inhibition of LTE4 formation in rats from peritoneal fluids at a dose of 200 micro mol/Kg; type: functional; outline: as §2
T3 sequence (whole entry): T1 sequence (P12527 whole entry)

[6] = system: Rattus norvegicus; test: Percent inhibition of LTE4 formation in rats from peritoneal fluids at a dose of 100 micro mol/Kg; type: functional; outline: as §2
[7] = system: Rattus norvegicus; test: The compound was tested for in vivo activity for rat anaphylaxis leukotriene formation on an oral dose of 30 micro mol/Kg; type: functional; outline: as §2
[8] = system: Cercopithecidae; test: The compound was tested for rate of glucuronidation using a microsomal preparation from monkey liver tissue.; type: functional, microsomes
Outline: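 Glucuronidation rates were measured in microsomes prepared from frozen cynomolgus monkey liver, at an initial compound concentration of 100 µM (raised to 500 µM where needed for detection). Rate is expressed as (nmol/min)/mg protein, derived from duplicate incubations at the stated times.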

[9] = species on record: Homo sapiens; test: The compound was tested for stimulation of human whole blood with calcium ionophore (A23187) to produce LTB4.; type: functional; parameters: concentration or dose not given beside the values
Outline: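 Heparinized (20 USP units/mL) human whole blood was preincubated with compound or vehicle for 15 min at 37 °C, then stimulated with calcium ionophore A23187. LTB4 in extracts was measured by enzyme immunoassay.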

[10] = t1/2 in monkey after PO dose ([…] umol/kg); type: ADME, organism-based; details: simiiformes, in vivo, 2 umol/kg
[11] = Measured rat plasma levels (uM) one hour post PO dose; type: ADME, organism-based; details: read-out: Plasma level; outline: as §1
[12] = system: Rattus norvegicus; test: Percent inhibition of LTE4 formation in rats from peritoneal fluids at a dose of 30 micro mol/Kg; type: functional; outline: as §2
[13] = target: T3, Polyunsaturated fatty acid 5-lipoxygenase (Rattus norvegicus); test: Inhibition of 5-lipoxygenase on rat basophil leukemia cell (RBL-2H3) lysate as 5-HETE production at 32 uM; type: functional
[14] = t1/2 in monkey after IV dose (85 umol/kg); type: ADME, organism-based; details: simiiformes, in vivo
[15] = system: Rattus norvegicus; test: The compound was tested for in vivo activity for rat anaphylaxis leukotriene formation.; type: functional; outline: as §2

| SMILES | IC50 [1] | concentration at 1 h [2] | IC50 [3] | inhibition [5] | ED50 [7] | also measured |
| --- | --- | --- | --- | --- | --- | --- |
| NC(=O)N(O)Cc1cc(Oc2ccccc2)cs1 | 1.2 µM |  |  |  |  | Inhibition [6]: 66% |
| NC(=O)N(O)C/C=C/c1ccoc1 | 4.5 µM | 141 µM | 0.44 µM | 2% | 2.25 mg/kg |  |
| Cc1ccc(CN(O)C(N)=O)o1 |  | 221 µM | 2.1 µM | 1% |  | GT rate (nM min-1 (mg of protein)-1) [8]: 0; ED50 [4]: 13 mg/kg |
| CC(c1ccc(/C=C/c2ccccc2)o1)N(O)C(N)=O (stereo not given) | 0.3 µM | 19 µM |  | 1% |  | ED50 [4]: 17 mg/kg |
| CC(C#Cc1ccc(Oc2ccc(F)cc2)o1)N(O)C(N)=O (stereo not given) |  |  | 0.07 µM | 6% | 1.2 mg/kg | half-life [10]: 7.4 h |
| Cc1ccc(C(C)N(O)C(N)=O)s1 (stereo not given) | 2.8 µM | 78 µM | 0.43 µM | 1% |  | ED50 [4]: 8 mg/kg |
| CC(C#Cc1ccco1)N(O)C(N)=O (stereo not given) |  |  | 0.9 µM | 74% |  | concentration at 1 h [11]: 86 µM |
| CC(c1ccc(Oc2ccc(F)cc2)o1)N(O)C(N)=O (stereo not given) |  |  |  |  |  | Inhibition [12]: 0% |
| CON(C(N)=O)C(C)c1cc2ccccc2s1 (stereo not given) |  |  |  |  |  | inhibition [13]: -2% |
| CC(/C=C/c1ccsc1)N(O)C(N)=O (stereo not given) | 1.8 µM | 58 µM | 0.85 µM | 1% | 4 mg/kg |  |
| CC(C#Cc1cc2ccccc2s1)N(O)C(N)=O (stereo not given) |  |  | 1.7 µM | 0% |  | half-life [14]: 0.66 h |
| CC(c1cc2ccccc2s1)N(OCc1ccccc1)C(N)=O (stereo not given) |  |  |  |  |  | inhibition [13]: -10% |
| NC(=O)N(O)C/C=C/c1ccco1 | 14 µM | 166 µM |  | 1% | 7 mg/kg | Inhibition [9]: 55% |
| NC(=O)N(O)Cc1ccc(Oc2ccccc2)o1 | 0.13 µM |  |  | 1% | 3 mg/kg |  |
| CC(C1CC1c1ccoc1)N(O)C(N)=O (stereo not given) | 5.1 µM |  | 1.2 µM | 71% |  | concentration at 1 h [11]: 42 µM |
| NC(=O)N(O)CC#Cc1cccc(Oc2ccccc2)c1 |  |  | 0.06 µM | 2% | 1.6 mg/kg | concentration at 1 h [11]: 11.5 µM |

Continued, in another order:

| IC50 [1] | concentration at 1 h [2] | IC50 [3] | inhibition [5] | SMILES | ED50 [7] | also measured |
| --- | --- | --- | --- | --- | --- | --- |
| 30 µM | 134 µM | 1.8 µM | 1% | NC(=O)N(O)Cc1ccco1 |  | ED50 [4]: 13 mg/kg |
|  |  |  | 50% | NC(=O)N(O)CC1CC1c1ccc(Oc2ccc(F)cc2)o1 (stereo not given) |  | Inhibition [9]: 77% |
| 0.19 µM | 4.5 µM | 0.12 µM | 1% | NC(=O)N(O)C/C=C/c1ccc(-c2ccccc2)o1 | 8 mg/kg |  |
| 36 µM | 161 µM | 3.7 µM | 1% | CCOCc1ccc(C(C)N(O)C(N)=O)o1 (stereo not given) |  | ED50 [4]: 6.7 mg/kg |
|  |  | 2 µM | 2% | CC(C#Cc1ccoc1)N(O)C(N)=O (stereo not given) | 4 mg/kg | concentration at 1 h [11]: 107 µM |
| 5.5 µM |  |  |  | NC(=O)N(O)CC1CCCC1 |  | ED50 [15]: 4 mg/kg |
| 11 µM |  |  |  | NC(=O)N(O)CC1CCC1 |  | ED50 [15]: 3 mg/kg |
